Assay results published in ChEMBL document CHEMBL4390648, “Chemical synthesis, crystal structure, versatile evaluation of their biological activities and molecular simulations of novel pyrithiobac derivatives” (Eur J Med Chem, 2019).
≈ marks a conversion by molar mass, not a printed value. Calls of active or inactive are those of the source. The calls are words filed in the database; no cut-off is given here.

Legend:
Candida albicans [1] = assay: Antifungal activity against Candida albicans SC5314 grown in YNB medium incubated for 24 hrs by microdilution method; type: functional; conditions: SC5314, 24 h
Outline: (§1)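 C. albicans standard strain SC5314 and clinical isolates g5 and 17# tested by broth microdilution in YNB or RPMI 1640 medium. Plates incubated at 35 °C for up to 72 h, with visual readings taken at 24 h. MIC taken as the lowest concentration preventing visible growth.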

Candida albicans [2] = assay: Inhibition of Candida albicans AHAS catalytic subunit at 10 uM using pyruvate as substrate measured after 30 mins by colorimetric method relative to control
Outline: (§2)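 Colorimetric assay in 50 mM potassium phosphate pH 7.0 with 50 mM pyruvate, 1 mM thiamine diphosphate, 10 mM MgCl2 and 10 μM FAD. Incubated 30 min at 37 °C for plant AHAS and 30 °C for fungal AHAS. Acetolactate formed was then quantified.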

Colletotrichum = assay: Antifungal activity against Colletotrichum (W. anthracnose) assessed as reduction in growth at 50 mg/l by mycelium growth rate method relative to control; type: functional
Outline: (§3)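 Mycelium growth rate method against S. sclerotiorum, P. capsici, P. piricola, R. cerealis, W. anthracnose and R. bakanae. Each compound tested at 50 mg/L, with chlorothalonil and PTB as controls. Relative inhibitory ratio (%) calculated from mycelial growth.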

Mythimna separata = assay: Insecticidal activity against Mythimna separata assessed as larval mortality at 600 mg/l by leaf-dip method; type: functional
[3] = tested on: Botryosphaeria berengeriana; assay: Antifungal activity against Physalospora pyricola assessed as reduction in growth at 50 mg/l by mycelium growth rate method relative to control; type: functional; outline: as §3
Arabidopsis thaliana [4] = assay: Inhibition of Arabidopsis thaliana AHAS catalytic subunit using pyruvate as substrate at 100 uM measured after 30 mins by colorimetric method relative to control; outline: as §2
Candida albicans [5] = assay: Antifungal activity against Candida albicans isolate 17 grown in RPMI 1640 medium incubated for 24 hrs by microdilution method; type: functional; conditions: isolate 17, 24 h; outline: as §1
Phytophthora capsici = assay: Antifungal activity against Phytophthora capsici assessed as reduction in growth at 50 mg/l by mycelium growth rate method relative to control; type: functional; outline: as §3
Candida albicans [6] = assay: Antifungal activity against Candida albicans isolate 17 grown in YNB medium incubated for 24 hrs by microdilution method; type: functional; conditions: isolate 17, 24 h; outline: as §1
Sclerotinia sclerotiorum = assay: Antifungal activity against Sclerotinia sclerotiorum assessed as reduction in growth at 50 mg/l by mycelium growth rate method relative to control; type: functional; outline: as §3
Candida albicans [7] = assay: Antifungal activity against Candida albicans isolate g5 grown in RPMI 1640 medium incubated for 24 hrs by microdilution method; type: functional; conditions: isolate g5, 24 h; outline: as §1
Candida albicans [8] = assay: Inhibition of Candida albicans AHAS catalytic subunit at 100 uM using pyruvate as substrate measured after 30 mins by colorimetric method relative to control; outline: as §2
Tobacco mosaic virus [9] = assay: Antiviral activity against Tobacco mosaic virus inoculated in Nicotiana tabacum leaves assessed as passivation by measuring local lesion numbers at 500 mg/l pre-incubated with virus for 30 mins followed by inoculation and measured up to 4 days; type: functional
Outline: (§4)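 Passivation assay: TMV mixed with an equal volume of compound solution for 30 min, then rubbed onto the left half of N. tabacum L. leaves. The right half received virus mixed with solvent as control. Local lesions counted 3–4 days after inoculation. Compounds tested at 500 or 100 mg/L.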

Candida albicans [10] = assay: Antifungal activity against Candida albicans isolate g5 grown in YNB medium incubated for 24 hrs by microdilution method; type: functional; conditions: isolate g5, 24 h; outline: as §1
Fusarium fujikuroi = assay: Antifungal activity against Gibberella fujikuroi assessed as reduction in growth at 50 mg/l by mycelium growth rate method relative to control; type: functional; outline: as §3
Candida albicans [11] = assay: Antifungal activity against Candida albicans SC5314 grown in RPMI 1640 medium incubated for 24 hrs by microdilution method; type: functional; conditions: SC5314, 24 h; outline: as §1
[12] = tested on: Brassica rapa subsp. oleifera; assay: Herbicidal activity against Brassica campestris L assessed as inhibition of rape root growth at 100 mg/l root growth incubated for 48 hrs relative to control; type: functional
Outline: (§5)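 Rape seeds soaked in distilled water for 4 h, then placed on filter paper wetted with inhibitor solution, 15 seeds per 6-cm dish. Germinated in the dark at 28 °C for 48 h. Mean length of 10 roots per plate measured.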

[13] = tested on: Brassica rapa subsp. oleifera; assay: Herbicidal activity against Brassica campestris L assessed as inhibition of rape root growth at 10 mg/l root growth incubated for 48 hrs relative to control; type: functional; outline: as §5
Tobacco mosaic virus [14] = assay: Antiviral activity against Tobacco mosaic virus inoculated in Nicotiana tabacum leaves assessed as passivation by measuring local lesion numbers at 100 mg/l pre-incubated with virus for 30 mins followed by inoculation and measured up to 4 days; type: functional; outline: as §4
Arabidopsis thaliana [15] = assay: Inhibition of Arabidopsis thaliana AHAS catalytic subunit using pyruvate as substrate at 10 uM measured after 30 mins by colorimetric method relative to control; outline: as §2
Ceratobasidium cereale = assay: Antifungal activity against Rhizoctonia cerealis assessed as reduction in growth at 50 mg/l by mycelium growth rate method relative to control; type: functional; outline: as §3
[16] = tested on: Severe acute respiratory syndrome-related coronavirus; assay: Inhibition of SARS coronavirus M protease using AVLQSGFRKK as substrate at 20 uM by FRET assay relative to control
Outline: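 Purified SARS-CoV Mpro assayed by FRET. Protein, compound and substrate were preheated at 37 °C and oscillated. Fluorescence (ex 320/em 405 nm) was read every 5 s for 200 reads.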

SMILES | MIC (Candida albicans [1]) [µg/mL] | inhibition (Candida albicans [2]) [%] | inhibition at 50 µg/mL (Colletotrichum) [%] | mortality at 600 µg/mL (Mythimna separata) [%] | inhibition at 50 µg/mL [3] [%] | inhibition (Arabidopsis thaliana [4]) [%] | MIC (Candida albicans [5]) [µg/mL] | inhibition at 50 µg/mL (Phytophthora capsici) [%] | MIC (Candida albicans [6]) [µg/mL] | inhibition at 50 µg/mL (Sclerotinia sclerotiorum) [%] | MIC (Candida albicans [7]) [µg/mL] | inhibition (Candida albicans [8]) [%] | inhibition at 500 µg/mL (Tobacco mosaic virus [9]) [%] | MIC (Candida albicans [10]) [µg/mL] | inhibition at 50 µg/mL (Fusarium fujikuroi) [%] | MIC (Candida albicans [11]) [µg/mL] | inhibition (INH) [12] [%] | inhibition (INH) [13] [%] | inhibition (Tobacco mosaic virus [14]) | inhibition (Arabidopsis thaliana [15]) [%] | further results
COc1nc(OC)nc(Sc2ccc(C(=O)O)cc2Cl)n1 | 100 (≈ 305 µM) | 25.6 | 16.7 | 20 | 42.2 | 15.3 | > 100 | 58.3 | 25 (≈ 76.3 µM) | 69.4 | > 100 | 73 | 0 | 100 (≈ 305 µM) | 27.3 | > 100 | 58.2 | 0 | inactive | 12.6 | inhibition at 50 µg/mL (Ceratobasidium cereale): 59.5%; inhibition [16]: 25.5%
COc1nc(OC)nc(Sc2ccc(C(=O)O)cc2Br)n1 | > 100 | 50.1 | 35.7 | 10 | 46.9 | 30 | > 100 | 41.7 | > 100 | 77.8 | > 100 | 92.4 | 21.4 | > 100 | 57.6 | > 100 | 34.3 | 0 | inactive | 22.4 | inhibition at 50 µg/mL (Ceratobasidium cereale): 58.3%; inhibition [16]: 25%
COc1cc(OC)nc(Sc2cc(C(F)(F)F)ccc2C#N)n1 | > 100 | 7.9 | 26.2 | 65 | 28.1 | 91.6 | > 100 | 66.7 | > 100 | 11.1 | > 100 | 26.1 | 35.8 | > 100 | 45.5 | > 100 | 66.1 | 12.3 | inactive | 18 | inhibition at 50 µg/mL (Ceratobasidium cereale): 70.2%; inhibition [16]: 29.9%
COc1nc(OC)nc(Sc2ccc(Br)cc2C(=O)O)n1 | > 100 | 59.3 | 23.8 | 45 | 59.4 | 19 | > 100 | 33.3 | > 100 | 66.7 | > 100 | 96.7 | 0 | > 100 | 6.1 | > 100 | 55.1 | 5.2 | inactive | 12 | inhibition at 50 µg/mL (Ceratobasidium cereale): 58.3%; inhibition [16]: 48.8%
COc1nc(OC)nc(Sc2cccc(F)c2C#N)n1 | 6.25 (≈ 21.4 µM) | 46.3 | 42.9 | 20 | 45.3 | 86.5 | 100 (≈ 342 µM) | 33.3 | 3.12 (≈ 10.7 µM) | 63.9 | 100 (≈ 342 µM) | 70.4 | 0 | 12.5 (≈ 42.8 µM) | 24.2 | 100 (≈ 342 µM) | 26.2 | 2.2 | inactive | 34.5 | inhibition at 50 µg/mL (Ceratobasidium cereale): 52.4%; inhibition [16]: 90.8%
COc1nc(OC)nc(Sc2ccc(Cl)cc2C(=O)O)n1 | > 100 | 39.3 | 16.7 | 40 | 40.6 | 59.6 | > 100 | 8.3 | > 100 | 61.1 | > 100 | 68.8 | 0 | > 100 | 0 | > 100 | 24.2 | 0 | inactive | 5.5 | inhibition at 50 µg/mL (Ceratobasidium cereale): 52.4%; inhibition [16]: 24.2%
COc1nc(OC)nc(Sc2cccc(Cl)c2C#N)n1 | > 100 | 38.9 | 40.5 | 5 | 51.6 | 79.3 | > 100 | 33.3 | > 100 | 50 | > 100 | 59.5 | 0 | > 100 | 21.2 | > 100 | 17.4 | 0 | inactive | 19.8 | inhibition at 50 µg/mL (Ceratobasidium cereale): 27.4%; inhibition [16]: 76.6%
